Inhibition data for 105 compounds are collected here from PubChem BioAssay AID489030 (Sanford-Burnham Center for Chemical Genomics, 2010).

About 2,400 (0.73%) of roughly 330,000 compounds were called active. Rule for the calls: active = inhibition of at least 40% at 20 µM; inactive = the rest. What follows is part of a selection rich in actives, with near analogues and random picks from the rest.

In the experiment the target is Apoptotic protease-activating factor 1 (Homo sapiens) (UniProt O14727). Kind of experiment: inhibitors of human Apaf-1 apoptosome, primary screen, biochemical, DEVD-Rh110 fluorescence, uHTS (AID 489030).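 Note: plate controls were DMSO wells for no effect and DEVD-CHO caspase inhibitor wells for full effect.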 The conditions noted are these: reconstituted apoptosome caspase-3 activity, at 20 µM, stronger effect = higher value. The method in brief: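 Material: cell-free apoptosome with Apaf-1, procaspase-3 and caspase-9; Buffer or medium: Hepes pH 7.5 with detergent and BSA; Reagent: cytochrome c trigger plus (Z-DEVD)2-Rh110 caspase-3 substrate; Times: compound with Apaf-1, dATP, procaspase-3 30 min, then 50 min reaction, room temperature; Technique: Rh110 fluorescence intensity.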
Sequence of Apoptotic protease-activating factor 1 (Homo sapiens) (O14727 whole entry, looked up): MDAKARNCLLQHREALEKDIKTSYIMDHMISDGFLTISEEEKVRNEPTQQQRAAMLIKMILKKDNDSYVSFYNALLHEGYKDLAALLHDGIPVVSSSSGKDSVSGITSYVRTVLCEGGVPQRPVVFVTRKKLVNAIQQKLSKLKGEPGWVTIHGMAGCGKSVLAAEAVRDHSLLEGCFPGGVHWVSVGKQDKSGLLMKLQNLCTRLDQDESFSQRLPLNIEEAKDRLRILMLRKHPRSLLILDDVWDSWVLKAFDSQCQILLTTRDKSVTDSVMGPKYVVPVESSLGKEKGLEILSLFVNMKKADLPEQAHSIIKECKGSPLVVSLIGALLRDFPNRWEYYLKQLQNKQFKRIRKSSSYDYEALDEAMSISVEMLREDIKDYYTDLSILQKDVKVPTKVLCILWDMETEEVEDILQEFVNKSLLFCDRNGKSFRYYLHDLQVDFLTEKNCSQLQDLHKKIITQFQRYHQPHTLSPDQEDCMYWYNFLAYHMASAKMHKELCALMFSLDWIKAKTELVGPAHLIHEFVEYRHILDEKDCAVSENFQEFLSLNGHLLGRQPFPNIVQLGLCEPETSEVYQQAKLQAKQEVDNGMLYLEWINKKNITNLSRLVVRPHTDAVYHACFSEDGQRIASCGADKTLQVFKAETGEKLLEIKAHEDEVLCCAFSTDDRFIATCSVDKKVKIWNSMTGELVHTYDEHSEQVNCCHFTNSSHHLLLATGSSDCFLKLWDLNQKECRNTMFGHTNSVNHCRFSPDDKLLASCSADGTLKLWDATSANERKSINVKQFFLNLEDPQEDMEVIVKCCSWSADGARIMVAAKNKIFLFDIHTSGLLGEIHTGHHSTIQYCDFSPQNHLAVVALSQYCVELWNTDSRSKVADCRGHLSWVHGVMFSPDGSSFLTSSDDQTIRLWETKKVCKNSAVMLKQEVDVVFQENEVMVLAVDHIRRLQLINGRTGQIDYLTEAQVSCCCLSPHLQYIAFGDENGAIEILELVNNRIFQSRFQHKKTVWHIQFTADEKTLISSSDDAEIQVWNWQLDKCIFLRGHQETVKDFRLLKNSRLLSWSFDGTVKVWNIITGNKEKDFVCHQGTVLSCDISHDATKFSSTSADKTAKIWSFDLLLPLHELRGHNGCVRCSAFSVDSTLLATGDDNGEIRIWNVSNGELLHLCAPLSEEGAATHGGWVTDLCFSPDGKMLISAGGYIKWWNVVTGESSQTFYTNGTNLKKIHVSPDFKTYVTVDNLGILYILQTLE
Turning to `CCC(CO)Oc1cc(NC(=O)c2ccc(Cl)cc2)c2ncn(C(C)C)c2c1` (stereo not given), the inhibition is 11.6% (inactive).

In the case of `Cc1ccc2nc(N3CCN(C(=O)c4ccco4)CC3)sc2c1`, the inhibition was 41.9% (active). Turning to `Cc1ccc2c(Cl)c(C(=O)NCCCn3ccnc3)sc2c1`, the inhibition was 10.1% (inactive).

In the case of `Cc1ccc(-c2cccc([C@H]3[C@@H]4C=CC[C@@H](C)[C@@H]4C(=O)N3Cc3ccccc3)c2)cc1`, the inhibition was 19.9% (inactive). On to `Cc1nn(C)cc1N1C(=O)c2cccc3c(N)ccc(c23)C1=O`, for which the inhibition was 12.4% (inactive). With `C=CCn1c(C(C)NC(=O)CC)nc2ccccc21` (stereo not given), the inhibition is -0.828% (inactive).

On to `N=c1ccn(CC(=O)NC(N)=O)c2ccccc12`, for which the inhibition was -8.89% (inactive). `CCOc1ccc(CNC(=O)C2CCCN(c3nnc(C)c4c(C)n(-c5ccccc5)nc34)C2)cc1` (stereo not given): the inhibition is 23.8% (inactive).

On to `COc1ccc(Cl)cc1N(CC(=O)N/N=C/c1ccc(OCC(N)=O)cc1)S(C)(=O)=O`, for which the inhibition was 9.06% (inactive). Consider `CCOC(=O)Cc1cc(=O)[nH]c(/N=C(\N)Nc2ccc(OC)cc2)n1`, for which the inhibition is -3.54% (inactive). Then `O=C(COC(=O)C1(c2ccc(F)cc2)CCCC1)N1CCNC1=O`, with -3.12% (inactive); and `Cc1ccc(OCCNC(=O)CCNS(=O)(=O)c2ccc(Br)cc2)cc1`, with 11.6% (inactive); and `CCOC(=O)N1CCC(NC(=O)C(C)n2c3ccccc3c3cnn(C)c(=O)c32)CC1` (stereo not given), with 44.6% (active).

Turning to `COc1ccc(OC)c(NC(=S)N2CCc3ccccc3C2)c1`, the inhibition was -1.06% (inactive). `CCCCN(CCCC)CCC(O)c1cc2c(Cl)cc(Cl)cc2c2cc(C(F)(F)F)ccc12` (stereo not given): the inhibition was 48.9% (active).

In the case of `CCN1C(=O)c2cccc3c(S(=O)(=O)Nc4ccccc4O)ccc1c23`, the inhibition was 5.31% (inactive). Then `COc1ccc(-c2nc3cc(C)ccn3c2NC2CCCCC2)cc1SC1CCCCC1`, with 48.4% (active); and `O=C(NN1C(=O)C2C3C=CC(C4CC34)C2C1=O)c1ccc(Cl)cc1` (stereo not given), with 5.04% (inactive). With `C#CCOCCOCCOCCNc1nc(N2CCN(C(=O)[C@H](CCC(=O)O)n3cc(C(N)CO)nn3)CC2)nc(N2CCN(C(=O)[C@H](CCCCN)n3cc(C(N)[C@H](C)CC)nn3)CC2)n1` (stereo not given in full), the inhibition is 20.3% (inactive). With `CCC(C)(C)c1ccc(OCC(=O)N(C)C)c(C(C)(C)CC)c1`, the inhibition is 56.5% (active). As to `COc1ccccc1-c1sc2ccccc2c1-c1ccc(Br)nc1`, the inhibition was 14.2% (inactive).

As for `CCC(=O)NCc1cc(-c2nn(C)c(=O)c3ccccc23)ccc1OC`, the inhibition is -10.9% (inactive).

Take `O=C1Nc2ccc([N+](=O)[O-])cc2C1=Nc1cccc(CO)c1`: the inhibition was 41.2% (active). `CCCCN1C(=S)NC[C@@H]1C(C)CC` (stereo not given in full): the inhibition was 1.66% (inactive). As for `COc1cccc2sc3cc(NCC[C@@H]4CCCN4C)ccc3c(=O)c12`, the inhibition was 39.7% (inactive). Take `COC(=O)c1noc(C)c1-c1ccnn1C(=O)c1ccc(Cl)cc1`: the inhibition is 10.5% (inactive).

For `O=C(NCCCN1CCOCC1)c1ccccc1NS(=O)(=O)c1ccc(F)cc1`, the inhibition is -4.73% (inactive). Consider `CC(C)Cn1c(N)c(C(=O)NCc2cccs2)c2nc3ccccc3nc21`, for which the inhibition was 63.4% (active). The value for `Cc1ccc(F)cc1NC(=O)Cc1nn(C)c(=O)c2ccccc12` was -8.15% (inactive); that for `O=C1CSc2ccc(C(=O)NCc3ccccn3)cc2N1` was -4.15% (inactive). The value for `COc1ccc2nc(N3CCN(C(=O)c4ccc([N+](=O)[O-])o4)CC3)sc2c1` was 4.35% (inactive); that for `CCOC(=O)C1CCN(C(=O)c2cccc(S(=O)(=O)N(CC)c3ccccc3)c2)CC1` was 45.2% (active). `COc1ccccc1CNC(=O)[C@@H]1CCCN1C(=O)[C@@H]1Cc2ccccc2CN1C(=O)OC(C)(C)C`: the inhibition is 11% (inactive).

In the case of `CCCc1c(C)nc2c(Br)cccc2c1Cl`, the inhibition is -2.72% (inactive). `CN(Cc1ccccc1)C(=O)c1ccc(NC2=NC3CS(=O)(=O)CC3S2)cc1` (stereo not given): the inhibition is -0.97% (inactive). Consider `CCOC(=O)c1sc(C)c2c1NC(C)(c1cccc3ccccc13)NC2=O` (stereo not given), for which the inhibition is 28% (inactive). With `c1ccc(-n2nc3ccccc3n2)cc1`, the inhibition is 2.62% (inactive). Consider `CCn1cc(CN2CCC(C(=O)Nc3cccc(-c4cccc(Cl)c4)c3)CC2)c(C)n1`, for which the inhibition is 40.5% (active). Turning to `CCSc1sc(CC)cc1C=O`, the inhibition was -7.54% (inactive). `OCCN1CCOCCOCCN(CCO)CCN(CCO)CC1`: the inhibition is -5.95% (inactive). The value for `CCC/C=C(\CCC)C(NC(=O)Cc1ccccc1)c1ccc(C(=O)OC)cc1` (stereo not given) was 7.48% (inactive); that for `COc1ccc(C(CNC(=O)c2ccc(S(=O)(=O)Nc3ccccc3F)cc2)N(C)C)cc1` (stereo not given) was 56.5% (active). Take `CC1CCC2(CC1)NC(=O)N(CC(=O)c1ccc3c(c1)OCO3)C2=O` (stereo not given): the inhibition is -10.1% (inactive). Take `CCOC(=O)CN1CCC(c2ccccc2)CC1`: the inhibition is -14.9% (inactive).

As for `CN(CC(=O)NC1CCCC1)S(=O)(=O)c1cnc[nH]1`, the inhibition was -3.15% (inactive). Turning to `COc1ccc(-c2nc(N)sc2C2(O)C(=O)Nc3c(Br)cc(F)cc32)cc1OC` (stereo not given), the inhibition was 3.73% (inactive). Then `C#CCOCCOCCOCCNc1nc(N2CCN(C(=O)CCCCCCCCCCNC(=O)[C@H](CCCCN)n3cc(C)nn3)CC2)nc(N2CCN(C(=O)CCCCCCCCCCNC(=O)[C@H](CO)n3cc(CCCSC)nn3)CC2)n1`, with 59.7% (active); and `CCOCCCNS(=O)(=O)Cc1ccccc1`, with 5.85% (inactive). With `CN(C)CCCN(Cc1cc2cc3c(cc2[nH]c1=O)OCCO3)C(=O)NC1CCCCC1`, the inhibition is 2.55% (inactive). The value for `CC[C@]1(C(=O)OC)[C@H]2C(=O)N(Cc3ccccc3)C(=O)[C@H]2[C@H]2CN=C(SCc3ccccc3)N21` was 25.2% (inactive); that for `Cc1oc2c(c1C(=O)N1CCOCC1)C(=O)c1ccccc1C2=O` was 65.9% (active); that for `Clc1ccc(CSc2nnc3c(n2)[nH]c2ccccc23)cc1` was 11.3% (inactive). The value for `CCOc1ccc(N=C2NC(=O)S/C2=C\c2ccc(O)cc2)cc1` was -72% (inactive); that for `COc1ccc(S(=O)(=O)/N=C2\C=C(NS(=O)(=O)c3ccccc3)C(=O)c3ccccc32)cc1` was 79.2% (active); that for `COc1ccccc1C(=O)NCCC(=O)N(C)Cc1cccnc1` was -4.28% (inactive). `CN(C)/C(CN1CCCCC1)=C1\N=C(c2ccccc2)OC1=O`: the inhibition is -0.998% (inactive).

`O=C(CN1CCCCCC1)Nc1c(Cl)cc(Cl)cc1Cl`: the inhibition was -0.605% (inactive). The value for `CCOc1ccc2[nH]c(=O)c(C(c3nnnn3CCOC)N3CCOCC3)cc2c1` (stereo not given) was -3.2% (inactive); that for `CCn1cc(CN2CCC(C(=O)Nc3cccc(-c4cccc(Cl)c4)c3)CC2)cn1` was 33.8% (inactive); that for `COC(=O)[C@@H](Cc1ccccc1)NC(=O)NCCc1ccccc1` was -5.88% (inactive). With `Cc1cc(NC(=O)C(C)SCC(=O)Nc2ccccc2N2CCCCC2)no1` (stereo not given), the inhibition was 18.8% (inactive).

Regarding `CN(C(=O)CN1C(=O)CCSc2ccc(S(=O)(=O)N3CCCC3)cc21)c1ccccc1`, the inhibition is -2.73% (inactive). With `CCOc1ccccc1NC(=O)Cn1nnc(C(=O)NCc2cccs2)c1N`, the inhibition is -4.26% (inactive).

In the case of `C=CC[C@@H](CC(=O)N[C@H](CO)Cc1ccccc1)C(=O)N[C@H](C)COC(=O)[C@@H](CC=C)Cc1ccc(F)cc1`, the inhibition is 23% (inactive).

`COc1ccccc1N=C1SC(C)CN1C(=O)C1CCC1` (stereo not given): the inhibition was 3.12% (inactive). In the case of `CC[C@@H](C)[C@@H]1CN([C@@H](C)CN2CCC[C@H]2CN2C(N)=NC[C@H]2C(C)C)C(=N)N1CCc1ccc(Cl)c(Cl)c1`, the inhibition is 25.3% (inactive). Turning to `O=C(Cc1cc(=O)[nH][nH]1)N/N=C/c1ccccc1[N+](=O)[O-]`, the inhibition was 40.8% (active). The value for `COC(=O)c1ccc(NC(=O)c2cc3c(CO)cnc(C)c3oc2=Nc2cccc(C(N)=O)c2)cc1` was -28.9% (inactive).

Consider `CN(C)CCCN(C(=O)c1ccc(S(=O)(=O)N2CCCCCC2)cc1)c1nc2ccc(Br)cc2s1`, for which the inhibition is 60.4% (active).

Turning to `COc1cc(/C=C2/C(=O)NN(c3cccc(Cl)c3)C2=O)cc(Br)c1O`, the inhibition was 5.53% (inactive).

As to `Cn1c(=O)n(C)c2cc(NS(=O)(=O)c3ccc(F)cc3)ccc21`, the inhibition was 1.91% (inactive).

With `CCOC(=O)c1ccc(NC(=O)c2c(NCc3ccccc3)[nH]c(=O)[nH]c2=O)cc1`, the inhibition was 3.08% (inactive). As for `COCCn1nnnc1C(c1cc2ccc(OC)cc2[nH]c1=O)N1CCc2ccccc2C1` (stereo not given), the inhibition is 56.8% (active). For `COc1ccc(N2CCN(CCNC(=O)c3nnc(Cc4c(F)cccc4Cl)o3)CC2)cc1`, the inhibition was -8.42% (inactive). For the compound `CCOC(=O)C1CCN(C(=O)c2ccccc2N(C)S(=O)(=O)c2ccccc2)CC1`, the inhibition was 2.95% (inactive). Take `C=CCn1c(N)c(C(=O)OCC(C)C)c2nc3ccccc3nc21`: the inhibition was 54.1% (active).

For `O=C(N/N=C\c1cccnc1)c1cc(-c2ccccc2)nc2c(Cl)cccc12`, the inhibition was 40.1% (active).

Consider `Cc1ccc(NC2=NC(c3ccccc3)n3c(nc(C)cc3=O)N2)cc1` (stereo not given), for which the inhibition was 5.19% (inactive). Regarding `CCCCc1nc2cc(C(=O)N3CCCCC3CCO)ccc2o1` (stereo not given), the inhibition was 5.2% (inactive). Consider `O=c1c2ccccc2[nH]c(=S)n1CCN1CCC(=C(c2ccc(F)cc2)c2ccc(F)cc2)CC1`, for which the inhibition was 15.1% (inactive). The value for `CCc1cc(C(=O)OC)c(NC(=O)CC2Sc3ccc(C(F)(F)F)cc3NC2=O)s1` (stereo not given) was 22.8% (inactive); that for `Cc1cccc(C)c1NC(=O)CNC(=O)Cc1ccc(Br)cc1` was -1.64% (inactive). Consider `O=C(c1cnccn1)N1CCN(S(=O)(=O)c2cccc(Cl)c2)CC1`, for which the inhibition is -4.31% (inactive). With `CCCNC(=O)c1ccc(N2CCC3(CC2)CC(c2cccc(Br)c2)=NO3)c(NC(=O)c2ccco2)c1`, the inhibition was 14.2% (inactive). Turning to `COC(=O)c1nn(-c2cccc(Cl)c2)ccc1=O`, the inhibition was -6.21% (inactive).

With `CCCCN(C(=O)C1=NN(c2cc(C)ccc2C)C(=O)CC1)c1c(N)n(CCC)c(=O)[nH]c1=O`, the inhibition was -17% (inactive). On to `CC1(C)CC(=O)C2=C(C1)NCN(CCCN1CCOCC1)C2`, for which the inhibition was 4.48% (inactive). Regarding `COc1cc(/C=N/NC(=O)c2ccoc2C)ccc1OCCN1CCCCC1`, the inhibition was 10.2% (inactive). Then `CCOc1cc(CNCCN(C)C)c(Cl)cc1OCC(=O)NCCc1ccccc1`, with 13.1% (inactive). `CC(CN1CCOCC1)OC(=O)c1ccc(C(C)(C)C)cc1` (stereo not given): the inhibition is 15.5% (inactive). Consider `O=C(CN1CCN(C2CCCCC2)CC1)Nc1ccccc1N1CCCCC1`, for which the inhibition was 6.34% (inactive). The value for `Cc1cccc(/C=N/NC(=O)CNc2cccc3ccccc23)n1` was 8.96% (inactive); that for `COc1cc(OC)cc(-c2sc3ccc(OC)cc3c2-c2ccc3cc[nH]c3c2)c1` was 7.8% (inactive). Regarding `Cn1nnnc1SCC(=O)Nc1cccc(S(=O)(=O)N2CCCCC2)c1`, the inhibition is 7.72% (inactive). Take `O=C(/C=C/c1ccc([N+](=O)[O-])cc1)NCCSCc1ccco1`: the inhibition was -3.53% (inactive). With `O=S(=O)(c1ccc(Br)cc1)N1CCC(c2nc3ccccc3[nH]2)CC1`, the inhibition is 6.06% (inactive). In the case of `CC(C)[C@@H]1COC(c2cccc(C3=N[C@H](C(C)C)CO3)c2)=N1`, the inhibition was 9.42% (inactive). For the compound `CC(C)c1ccccc1OCC(O)CN(CC(O)COc1cccc2ccccc12)C(C)C` (stereo not given), the inhibition is 57.3% (active). The value for `CC(NCc1ccccc1OC1CCCC1)c1ccccc1` (stereo not given) was -12% (inactive); that for `CCCCNC(=O)C(C)N(CCN(C)C)C(=O)CCCCCN1C(=O)NC(c2ccc(Cl)cc2)C(C(=O)OCc2ccccc2)=C1C` (stereo not given) was 67.1% (active). On to `C#CCOCCOCCOCCNc1nc(N2CCN(C(=O)C([C@@H](C)CC)n3cc(C(N)COC(=O)C(F)(F)F)nn3)CC2)nc(N2CCN(C(=O)[C@H](CCCCN)n3cc(C(N)CC(C)C)nn3)CC2)n1` (stereo not given in full), for which the inhibition was 4.38% (inactive).

Consider `CCOc1ccc(N2CC(C(=O)N/N=C/c3sccc3C)CC2=O)cc1` (stereo not given), for which the inhibition was -13.2% (inactive). As to `OCCn1c(-c2ccccc2)csc1=Nc1ccccc1`, the inhibition is 16.7% (inactive). `Cc1ccc(C(=O)N/N=C\c2cc(Br)c(Br)o2)cn1`: the inhibition is 75.4% (active). On to `CN1CCC(CN)(N2CCN(c3ccccc3)CC2)CC1`, for which the inhibition was 6.96% (inactive).

The term inhibition denotes the change of the read-out against control, counted positive when it falls.
